Laboratory results as given in ChEMBL document CHEMBL4715714, “Design, synthesis and biological evaluation of thiosemicarbazones, hydrazinobenzothiazoles and arylhydrazones as anticancer agents with a potential to overcome multidrug resistance” (Eur J Med Chem, 2016).
The source made the active and inactive calls. The rule behind the calls is not given here.

Test system: A2780
Assay: Cytotoxicity against human A2780 cells assessed as inhibition of cell proliferation incubated for 72 hrs by MTT assay
Type: functional, cell-based
Conditions: A2780, 72 h, read-out: IC50
Summary of the method: (§1)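 Cells were seeded (10000/well for A2780, 5000/well for MES-SA/Dx5 and KB-3-1/V1) and left to attach 12 h, then exposed to compound for 72 h. Medium was removed, and MTT (0.83 mg/mL) was added for 1 h at 37 °C. Cells were lysed in DMSO and absorbance read at 540 nm. Signal was corrected for unstained lysate background, normalized to untreated cells, and IC50 taken from a sigmoidal dose-response fit.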

Q: With CCc1ccc(/C=N/Nc2cc(OC)ncn2)nc1 as the molecule, how does the IC50 read?
A: 1.3 µM

Q: Which IC50 does the source give for Cc1ccc(NC(=S)N/N=C2\C(=O)Nc3ccccc32)cc1 here?
A: 9.7 µM

Q: With C/C(=N\Nc1nc2ccccc2s1)c1ccccn1 as the molecule, how does the IC50 read?
A: 0.094 µM

Same assay, conditions: A2780, 72 h, read-out: pIC50 (converted)

Q: Which IC50 does the source give for CCc1ccc(/C=N/Nc2cc(OC)ncn2)nc1 here?
A: 1.29 µM

Q: For Cc1ccc(NC(=S)N/N=C2\C(=O)Nc3ccccc32)cc1, which IC50 is on record?
A: 9.55 µM

Q: With C/C(=N\Nc1nc2ccccc2s1)c1ccccn1 as the molecule, how does the IC50 read?
A: 0.0891 µM

Test system: not listed separately
Assay: Selectivity ratio of IC50 for human MES-SA cells to IC50 for human MES-SA/DX5 cells incubated for 72 hrs by MTT assay
Type: functional
Conditions: not given
Summary of the method: (§2)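 The selectivity ratio is the IC50 in P-gp-negative parental cells divided by the IC50 in the P-gp-positive resistant partner.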

Q: With CCc1ccc(/C=N/Nc2cc(OC)ncn2)nc1 as the molecule, how does the “Ratio IC50” value read?
A: 1.41

Q: With Cc1ccc(NC(=S)N/N=C2\C(=O)Nc3ccccc32)cc1 as the molecule, how does the “Ratio IC50” value read?
A: 1.87

Q: With C/C(=N\Nc1nc2ccccc2s1)c1ccccn1 as the molecule, how does the “Ratio IC50” value read?
A: 17.58

Test system: MES-SA/Dx5
Assay: Cytotoxicity against human MES-SA/DX5 cells transfected with mCherry fluorescent protein incubated for 72 hrs in presence of efflux pump inhibitor, Tariquidar by fluorescence assay
Type: functional, cell-based
Conditions: not given
Summary of the method: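 The mCherry-expressing cells (lentiviral) were seeded at 5000 or 2500 per well, attached for 24 h, and exposed 72 h to compounds with Tariquidar coadministered. Live-cell signal was fluorescence at 585 nm excitation and 610 nm emission.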

Q: Which Activity does the source give for Cc1ccc(NC(=S)N/N=C2\C(=O)Nc3ccccc32)cc1 here?
A: inactive

Test system: MES-SA/Dx5
Assay: Cytotoxicity against human MES-SA/DX5 cells assessed as inhibition of cell proliferation incubated for 72 hrs by MTT assay
Type: functional, cell-based
Conditions: MES-SA/Dx5, 72 h, read-out: IC50
Summary of the method: as §1

Q: With CCc1ccc(/C=N/Nc2cc(OC)ncn2)nc1 as the molecule, how does the IC50 read?
A: 1.11 µM

Q: Which IC50 does the source give for Cc1ccc(NC(=S)N/N=C2\C(=O)Nc3ccccc32)cc1 here?
A: 3.27 µM

Q: Which IC50 does the source give for C/C(=N\Nc1nc2ccccc2s1)c1ccccn1 here?
A: 0.014 µM

Same assay, conditions: MES-SA/Dx5, 72 h, read-out: pIC50 (converted)

Q: For Cc1ccc(NC(=S)N/N=C2\C(=O)Nc3ccccc32)cc1, which IC50 is on record?
A: 3.31 µM

Q: For C/C(=N\Nc1nc2ccccc2s1)c1ccccn1, which IC50 is on record?
A: 0.0123 µM

Test system: MES-SA
Assay: Cytotoxicity against human MES-SA cells transfected with mCherry fluorescent protein assessed as inhibition of cell proliferation incubated for 72 hrs by fluorescent assay
Type: functional, cell-based
Conditions: Homo sapiens, MES-SA, 72 h; read-out: IC50
Summary of the method: (§3)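 MES-SA and MES-SA/Dx5 cells were made to stably express mCherry by lentiviral transduction. Cells were seeded at 5000 (96-well) or 2500 (384-well) per well, allowed to attach 24 h, then treated with compound dilutions for 72 h. Viability was read as fluorescence, excitation 585 nm, emission 610 nm.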

Q: Which IC50 does the source give for CCc1ccc(/C=N/Nc2cc(OC)ncn2)nc1 here?
A: 2.33 µM

Q: Which IC50 does the source give for Cc1ccc(NC(=S)N/N=C2\C(=O)Nc3ccccc32)cc1 here?
A: 11.3 µM

Q: Which IC50 does the source give for C/C(=N\Nc1nc2ccccc2s1)c1ccccn1 here?
A: 0.25 µM

Same assay, conditions: Homo sapiens, MES-SA, 72 h; read-out: pIC50 (converted)

Q: With C/C(=N\Nc1nc2ccccc2s1)c1ccccn1 as the molecule, how does the IC50 read?
A: 0.24 µM

Test system: HFF
Assay: Cytotoxicity against human HFF cells by MTT assay
Conditions: not given

Q: For Cc1ccc(NC(=S)N/N=C2\C(=O)Nc3ccccc32)cc1, which Activity is on record?
A: Toxic

Q: Which Activity does the source give for C/C(=N\Nc1nc2ccccc2s1)c1ccccn1 here?
A: Non-Toxic

Test system: KB 3-1
Assay: Cytotoxicity against human KB-3-1 cells assessed as inhibition of cell proliferation incubated for 72 hrs by MTT assay
Type: functional, cell-based
Conditions: KB 3-1, 72 h, read-out: IC50
Summary of the method: as §1

Q: Which IC50 does the source give for CCc1ccc(/C=N/Nc2cc(OC)ncn2)nc1 here?
A: 1.23 µM

Q: With Cc1ccc(NC(=S)N/N=C2\C(=O)Nc3ccccc32)cc1 as the molecule, how does the IC50 read?
A: 4.44 µM

Q: For C/C(=N\Nc1nc2ccccc2s1)c1ccccn1, which IC50 is on record?
A: 0.34 µM

Same assay, conditions: KB 3-1, 72 h, read-out: pIC50 (converted)

Q: With CCc1ccc(/C=N/Nc2cc(OC)ncn2)nc1 as the molecule, how does the IC50 read?
A: 1.23 µM

Q: Which IC50 does the source give for Cc1ccc(NC(=S)N/N=C2\C(=O)Nc3ccccc32)cc1 here?
A: 4.17 µM

Q: Which IC50 does the source give for C/C(=N\Nc1nc2ccccc2s1)c1ccccn1 here?
A: 0.372 µM

Test system: A2780 ADR
Assay: Cytotoxicity against human A2780adr cells assessed as inhibition of cell proliferation incubated for 72 hrs in presence of efflux pump inhibitor, Tariquidar by MTT assay
Type: functional, cell-based
Conditions: not given

Q: With CCc1ccc(/C=N/Nc2cc(OC)ncn2)nc1 as the molecule, how does the Activity read?
A: Active

Test system: MES-SA/Dx5
Assay: Cytotoxicity against human MES-SA/DX5 cells incubated for 72 hrs in presence of efflux pump inhibitor, Tariquidar by MTT assay
Type: functional, cell-based
Conditions: not given
Summary of the method: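 Run as the 72 h MTT viability readout (12 h attachment, MTT 0.83 mg/mL for 1 h, DMSO lysis, A540), with the P-gp inhibitor Tariquidar at 1 µM co-present. IC50 came from sigmoidal fits of 2 to 4 independent experiments.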

Q: Which Activity does the source give for CCc1ccc(/C=N/Nc2cc(OC)ncn2)nc1 here?
A: Active

Q: For Cc1ccc(NC(=S)N/N=C2\C(=O)Nc3ccccc32)cc1, which Activity is on record?
A: Active

Q: With C/C(=N\Nc1nc2ccccc2s1)c1ccccn1 as the molecule, how does the Activity read?
A: Active

Test system: not listed separately
Assay: Selectivity ratio of IC50 for human A2780 cells to IC50 for human A2780adr cells incubated for 72 hrs by MTT assay
Type: functional
Conditions: not given
Summary of the method: as §2

Q: With CCc1ccc(/C=N/Nc2cc(OC)ncn2)nc1 as the molecule, how does the “Ratio IC50” value read?
A: 2.03

Test system: KB-V1
Assay: Cytotoxicity against human KB-V1 cells assessed as inhibition of cell proliferation incubated for 72 hrs by MTT assay
Type: functional, cell-based
Conditions: KB-V1, 72 h, read-out: IC50
Summary of the method: as §1

Q: Which IC50 does the source give for CCc1ccc(/C=N/Nc2cc(OC)ncn2)nc1 here?
A: 1.57 µM

Q: With Cc1ccc(NC(=S)N/N=C2\C(=O)Nc3ccccc32)cc1 as the molecule, how does the IC50 read?
A: 4 µM

Q: For C/C(=N\Nc1nc2ccccc2s1)c1ccccn1, which IC50 is on record?
A: 0.28 µM

Same assay, conditions: KB-V1, 72 h, read-out: pIC50 (converted)

Q: With CCc1ccc(/C=N/Nc2cc(OC)ncn2)nc1 as the molecule, how does the IC50 read?
A: 1.55 µM

Q: With Cc1ccc(NC(=S)N/N=C2\C(=O)Nc3ccccc32)cc1 as the molecule, how does the IC50 read?
A: 3.98 µM

Q: For C/C(=N\Nc1nc2ccccc2s1)c1ccccn1, which IC50 is on record?
A: 0.295 µM

Test system: MES-SA
Assay: Cytotoxicity against human MES-SA cells assessed as inhibition of cell proliferation incubated for 72 hrs by MTT assay
Type: functional, cell-based
Conditions: read-out: IC50
Summary of the method: as §1

Q: With CCc1ccc(/C=N/Nc2cc(OC)ncn2)nc1 as the molecule, how does the IC50 read?
A: 1.55 µM

Q: Which IC50 does the source give for Cc1ccc(NC(=S)N/N=C2\C(=O)Nc3ccccc32)cc1 here?
A: 5.33 µM

Q: Which IC50 does the source give for C/C(=N\Nc1nc2ccccc2s1)c1ccccn1 here?
A: 0.2 µM

Same assay, conditions: read-out: pIC50 (converted)

Q: Which IC50 does the source give for Cc1ccc(NC(=S)N/N=C2\C(=O)Nc3ccccc32)cc1 here?
A: 5.13 µM

Q: With C/C(=N\Nc1nc2ccccc2s1)c1ccccn1 as the molecule, how does the IC50 read?
A: 0.219 µM

Test system: not listed separately
Assay: Selectivity ratio of IC50 for human MES-SA cells transfected with mCherry to IC50 for human MES-SA/DX5 cells transfected with mCherry incubated for 72 hrs by fluorescent assay
Type: functional
Conditions: not given

Q: With Cc1ccc(NC(=S)N/N=C2\C(=O)Nc3ccccc32)cc1 as the molecule, how does the “Ratio IC50” value read?
A: 3.1

Test system: MES-SA/Dx5
Assay: Reduction in P-gp expression in human MES-SA/DX5 cells at IC20 concentration incubated for 5 days by calcein-AM staining based flow cytometric analysis
Type: functional, cell-based
Conditions: time 5.0 day
Summary of the method: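 MES-SA/Dx5 cells were grown 5 days with compound at IC20 values calculated from viability assays, then recovered in drug-free medium refreshed every fifth day. At 80% confluency, cells were stained with Calcein AM with or without verapamil, with TO-PRO-3 excluding dead cells, and analysed by flow cytometry for the P-gp-negative fraction.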

Q: For Cc1ccc(NC(=S)N/N=C2\C(=O)Nc3ccccc32)cc1, which inhibition is on record?
A: Active

Test system: MES-SA/Dx5
Assay: Cytotoxicity against human MES-SA/DX5 cells transfected with mCherry fluorescent protein assessed as inhibition of cell proliferation incubated for 72 hrs by fluorescent assay
Type: functional, cell-based
Conditions: Homo sapiens, MES-SA/Dx5, 72 h; read-out: IC50
Summary of the method: as §3

Q: For CCc1ccc(/C=N/Nc2cc(OC)ncn2)nc1, which IC50 is on record?
A: 2.11 µM

Q: Which IC50 does the source give for Cc1ccc(NC(=S)N/N=C2\C(=O)Nc3ccccc32)cc1 here?
A: 3.27 µM

Q: With C/C(=N\Nc1nc2ccccc2s1)c1ccccn1 as the molecule, how does the IC50 read?
A: 0.1 µM

Same assay, conditions: Homo sapiens, MES-SA/Dx5, 72 h; read-out: pIC50 (converted)

Q: Which IC50 does the source give for C/C(=N\Nc1nc2ccccc2s1)c1ccccn1 here?
A: 0.0832 µM

Test system: not listed separately
Assay: Cytotoxicity against human A2780adr cells assessed as inhibition of cell proliferation incubated for 72 hrs by MTT assay
Type: functional, cell-based
Conditions: A2780 ADR, read-out: IC50
Summary of the method: as §1

Q: With CCc1ccc(/C=N/Nc2cc(OC)ncn2)nc1 as the molecule, how does the IC50 read?
A: 0.63 µM

Q: With Cc1ccc(NC(=S)N/N=C2\C(=O)Nc3ccccc32)cc1 as the molecule, how does the IC50 read?
A: 8.75 µM

Q: For C/C(=N\Nc1nc2ccccc2s1)c1ccccn1, which IC50 is on record?
A: 0.031 µM

Same assay, conditions: A2780 ADR, read-out: pIC50 (converted)

Q: With CCc1ccc(/C=N/Nc2cc(OC)ncn2)nc1 as the molecule, how does the IC50 read?
A: 0.617 µM

Q: With Cc1ccc(NC(=S)N/N=C2\C(=O)Nc3ccccc32)cc1 as the molecule, how does the IC50 read?
A: 8.91 µM

Q: For C/C(=N\Nc1nc2ccccc2s1)c1ccccn1, which IC50 is on record?
A: 0.0302 µM
